Assay results taken from ChEMBL document CHEMBL3822356, “Urotensin II((4-11)) Azasulfuryl Peptides: Synthesis and Biological Activity” (J Med Chem, 2016).
The source made the active and inactive calls. The rule behind the calls is not given here. Where a SMILES comes first, the peptide text is derived from it.

What was measured:
[1] = biological target: T1, Urotensin-2 receptor (Rattus norvegicus) (UniProt P49684); assay: Partial agonist activity at UT2 receptor in Sprague-Dawley rat thoracic aorta ring assessed as induction of aortic contractions at 10 to 100 uM relative to KCl; type: tissue-based
T1 sequence (whole entry): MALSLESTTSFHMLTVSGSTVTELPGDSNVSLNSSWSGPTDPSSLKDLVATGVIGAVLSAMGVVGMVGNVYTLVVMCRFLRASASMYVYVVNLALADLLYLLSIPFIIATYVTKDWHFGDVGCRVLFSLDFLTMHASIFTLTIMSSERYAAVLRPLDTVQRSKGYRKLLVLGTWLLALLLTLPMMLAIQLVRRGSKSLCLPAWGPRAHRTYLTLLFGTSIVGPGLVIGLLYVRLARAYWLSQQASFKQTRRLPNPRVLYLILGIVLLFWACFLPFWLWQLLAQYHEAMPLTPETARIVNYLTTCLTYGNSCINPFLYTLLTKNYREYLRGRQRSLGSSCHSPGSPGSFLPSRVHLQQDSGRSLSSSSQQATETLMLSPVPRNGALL
Summary of the method: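 Peptides applied alone to rat aortic rings to test for induced contraction. Response expressed as percent of KCl-induced contraction.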

Urotensin-2 receptor = biological target: T2, Urotensin-2 receptor (Homo sapiens, UniProt Q9UKP6); assay: Displacement of [125I]-hU2 from human UT2 receptor expressed in CHO cells after 90 mins by gamma counter assay; type: cell-based
T2 sequence (Q9UKP6 whole entry): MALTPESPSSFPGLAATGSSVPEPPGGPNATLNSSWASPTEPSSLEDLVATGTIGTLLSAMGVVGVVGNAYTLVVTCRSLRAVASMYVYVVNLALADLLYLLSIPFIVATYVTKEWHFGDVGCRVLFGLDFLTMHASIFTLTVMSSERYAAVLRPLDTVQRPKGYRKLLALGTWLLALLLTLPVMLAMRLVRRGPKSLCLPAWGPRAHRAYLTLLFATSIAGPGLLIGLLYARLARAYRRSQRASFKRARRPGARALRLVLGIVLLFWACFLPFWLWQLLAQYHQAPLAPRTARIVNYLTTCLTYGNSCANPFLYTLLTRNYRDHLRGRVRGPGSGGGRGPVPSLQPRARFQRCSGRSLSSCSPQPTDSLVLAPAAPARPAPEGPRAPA
Summary of the method: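 CHO cells overexpressing human UT receptor incubated with test peptide. Displacement of 125I-hUII from UT measured. At least three independent experiments, each determination in triplicate; mean ± S.E.M.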

[2] = biological target: T3, Urotensin-2 receptor (Homo sapiens) (UniProt Q9UKP6); assay: Displacement of [125I]-hU2 from human UT2 receptor expressed in CHO cells at 10^-5 M after 90 mins by gamma counter assay; type: cell-based
T3 sequence (whole entry): T2 sequence (Q9UKP6 whole entry)

[3] = biological target: T1, Urotensin-2 receptor (Rattus norvegicus); assay: Antagonist activity at UT2 receptor in Sprague-Dawley rat thoracic aorta ring assessed as Emax for hU2-induced aortic contractions at 10^-5M relative to KCl; type: tissue-based
Summary of the method: (§1)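 Rat aortic rings pre-exposed to test peptide at 10^-5 M, then given cumulative increasing concentrations (10^-11 to 10^-6 M) of hUII or URP. Contraction measured to give pEC50 and Emax, expressed relative to KCl-induced contraction. Mean ± SEM; unpaired Student's t test against hUII or URP alone.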

[4] = biological target: T1, Urotensin-2 receptor (Rattus norvegicus); assay: Antagonist activity at UT2 receptor in Sprague-Dawley rat thoracic aorta ring assessed as Emax for URP-induced aortic contractions at 10^-5M relative to KCl; type: tissue-based; summary of the method: as §1

Structure (SMILES) | IC50 (Urotensin-2 receptor) | inhibition [2] | Emax [3] | Efficacy [1] | Emax [4] | Activity [1]
CC(C)[C@H](NC(=O)[C@@H]1CSSC[C@H](NC(=O)[C@H](CC(=O)O)NC(=O)[C@@H]2CCCN2C(=O)[C@@H](NC(=O)[C@@H](N)CCC(=O)O)[C@@H](C)O)C(=O)N[C@@H](Cc2ccccc2)C(=O)N[C@@H](Cc2c[nH]c3ccccc23)C(=O)N[C@@H](CCCCN)C(=O)N[C@@H](Cc2ccc(O)cc2)C(=O)N1)C(=O)O |  |  |  |  |  | Active
CC(C)[C@H](NC(=O)[C@@H]1CSSC[C@H](NC(=O)[C@@H](N)CC(=O)O)C(=O)N[C@@H](Cc2ccccc2)C(=O)NN(Cc2ccccc2)S(=O)(=O)N[C@@H](CCCCN)C(=O)N[C@@H](Cc2ccc(O)cc2)C(=O)N1)C(=O)O (HELM PEPTIDE1{D.C.F.[NCCCC[C@H](NS(=O)(=O)N(Cc1ccccc1)N[*:1])C(=O)[*:2]].Y.C.V}$PEPTIDE1,PEPTIDE1,2:R3-6:R3$$$V2.0) | > 1000 nM | 40% | 87% | 3% | 101% | 
CC(C)[C@H](NC(=O)[C@@H]1CSSC[C@H](NC(=O)[C@@H](N)CC(=O)O)C(=O)N[C@@H](Cc2ccccc2)C(=O)N[C@@H](Cc2c[nH]c3ccccc23)C(=O)NN(CCCCN(C)C)S(=O)(=O)N[C@@H](Cc2ccc(O)cc2)C(=O)N1)C(=O)O (HELM PEPTIDE1{D.C.F.W.[CN(C)CCCCN(N[*:1])S(=O)(=O)N[C@@H](Cc1ccc(O)cc1)C(=O)[*:2]].C.V}$PEPTIDE1,PEPTIDE1,2:R3-6:R3$$$V2.0) | > 1000 nM | 40% | 83% |  | 110% | inactive
CC(C)[C@H](NC(=O)[C@@H]1CSSC[C@H](NC(=O)[C@@H](N)CC(=O)O)C(=O)N[C@@H](Cc2ccccc2)C(=O)N[C@@H](Cc2c[nH]c3ccccc23)C(=O)NN(CCCCN)S(=O)(=O)N[C@@H](Cc2ccc(O)cc2)C(=O)N1)C(=O)O (HELM PEPTIDE1{D.C.F.W.[NCCCCN(N[*:1])S(=O)(=O)N[C@@H](Cc1ccc(O)cc1)C(=O)[*:2]].C.V}$PEPTIDE1,PEPTIDE1,2:R3-6:R3$$$V2.0) | > 1000 nM | 40% | 83% |  | 110% | inactive
CC(C)[C@H](NC(=O)[C@@H]1CSSC[C@H](NC(=O)[C@@H](N)CC(=O)O)C(=O)N[C@@H](Cc2ccccc2)C(=O)NN(Cc2cccc3ccccc23)S(=O)(=O)N[C@@H](CCCCN)C(=O)N[C@@H](Cc2ccc(O)cc2)C(=O)N1)C(=O)O | > 1000 nM | 40% | 29% | 3% | 38% | 
CC(C)[C@H](NC(=O)[C@@H]1CSSC[C@H](NC(=O)[C@H](C)N)C(=O)N[C@@H](Cc2ccccc2)C(=O)N[C@@H](Cc2c[nH]c3ccccc23)C(=O)N[C@@H](CCCCN)C(=O)N[C@@H](Cc2ccc(O)cc2)C(=O)N1)C(=O)O |  |  |  |  |  | Active

More lines, main results first:

IC50 (Urotensin-2 receptor) | inhibition [2] | Emax [3] | Efficacy [1] | Emax [4] | Structure (SMILES) | Activity [1]
> 1000 nM | 40% | 51% | 3% | 69% | CC(C)[C@H](NC(=O)[C@@H]1CSSC[C@H](NC(=O)[C@@H](N)CC(=O)O)C(=O)N[C@@H](Cc2ccccc2)C(=O)NN(Cc2ccc(-c3ccccc3)cc2)S(=O)(=O)N[C@@H](CCCCN)C(=O)N[C@@H](Cc2ccc(O)cc2)C(=O)N1)C(=O)O | 
> 1000 nM | 40% | 65% | 3% | 105% | CC(C)[C@H](NC(=O)[C@@H]1CSSC[C@H](NC(=O)[C@@H](N)CC(=O)O)C(=O)N[C@@H](Cc2ccccc2)C(=O)NN(Cc2ccc3ccccc3c2)S(=O)(=O)N[C@@H](CCCCN)C(=O)N[C@@H](Cc2ccc(O)cc2)C(=O)N1)C(=O)O | 
